Data reported in ChEMBL document CHEMBL1649117, “GRL-02031, a novel nonpeptidic protease inhibitor (PI) containing a stereochemically defined fused cyclopentanyltetrahydrofuran potent against multi-PI-resistant human immunodeficiency virus type 1 in vitro” (Antimicrob Agents Chemother, 2009).

Key:
[1] = tested on: Human immunodeficiency virus 1; assay: Antiviral activity against HIV1 JSL harboring L10I/L24I/L33F/E35D/M36I/N37S/M46L/I54V/R57K/I62V/L63P/A71V/G73S/82A in protease encoding region infected in human PHA-PBC assessed as inhibition of p24 Gag protein production by ELISA; type: functional, organism-based; conditions: Human immunodeficiency virus 1, JSL
Outline: (§1)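 Phytohemagglutinin-stimulated PBMs (10^6/ml) infected with 50 TCID50s of each primary isolate, cultured with or without drug in 10-fold serial dilutions. On day 7, supernatant p24 Gag was measured by automated chemiluminescent enzyme immunoassay. […] Triplicate.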

[2] = tested on: Human immunodeficiency virus 1; assay: Antiviral activity against HIV1 MOKW infected in human PHA-PBC assessed as inhibition of p24 Gag protein production by ELISA; type: functional, organism-based; conditions: Human immunodeficiency virus 1, MOKW; outline: as §1
[3] = tested on: Human immunodeficiency virus 1; assay: Antiviral activity against HIV1 TM harboring L10I/K14R/R41K/M46L/I54V/L63P/A71V/V82A/L90M/I93L in protease encoding region infected in human PHA-PBC assessed as inhibition of p24 Gag protein production by ELISA; type: functional, organism-based; conditions: Human immunodeficiency virus 1, TM; outline: as §1
[4] = tested on: Human immunodeficiency virus 1; assay: Ratio of EC50 for HIV1 B harboring L10I/I15V/E35D/N37E/K45R/I54V/L63P/A71V/V82T/L90M/I93L/C95F in protease encoding region to EC50 for HIV1 ERS104pre; type: functional
[5] = tested on: Human immunodeficiency virus 1; assay: Antiviral activity against HIV1 ERS104pre infected in human PHA-PBC assessed as inhibition of p24 Gag protein production by ELISA; type: functional, organism-based; conditions: Human immunodeficiency virus 1, ERS104pre
Outline: (§2)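 Phytohemagglutinin-stimulated PBMs (10^6/ml) infected with 50 TCID50s of each primary isolate, cultured with or without drug in 10-fold serial dilutions. On day 7, supernatant p24 Gag was measured by automated chemiluminescent enzyme immunoassay. Triplicate.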

[6] = tested on: Human immunodeficiency virus 1; assay: Ratio of EC50 for HIV1 MM harboring L10I/K43T/M46L/I54V/L63P/A71V/V82A/L90M/Q92K in protease encoding region infected to EC50 for HIV1 ERS104pre; type: functional
[7] = tested on: Human immunodeficiency virus 1; assay: Ratio of EC50 for HIV1 JSL harboring L10I/L24I/L33F/E35D/M36I/N37S/M46L/I54V/R57K/I62V/L63P/A71V/G73S/82A in protease encoding region to EC50 for HIV1 ERS104pre; type: functional
[8] = tested on: Human immunodeficiency virus 1; assay: Ratio of EC50 for HIV1 G harboring L10I/V11I/T12E/I15V/L19I/R41K/M46L/L63P/A71T/V82A/L90M in protease encoding region to EC50 for HIV1 ERS104pre; type: functional
[9] = tested on: Human immunodeficiency virus 1; assay: Antiviral activity against HIV1 B harboring L10I/I15V/E35D/N37E/K45R/I54V/L63P/A71V/V82T/L90M/I93L/C95F in protease encoding region infected in human PHA-PBC assessed as inhibition of p24 Gag protein production by ELISA; type: functional, organism-based; conditions: Human immunodeficiency virus 1, B; outline: as §1
[10] = tested on: Human immunodeficiency virus 1; assay: Antiviral activity against HIV1 A harboring L10I/I15V/E35D/N37E/K45R/I54V/L63P/A71V/V82T/L90M/I93L/C95F in protease encoding region infected in human PHA-PBC assessed as inhibition of p24 Gag protein production by ELISA; type: functional, organism-based; conditions: Human immunodeficiency virus 1, A; outline: as §2
[11] = tested on: Human immunodeficiency virus 1; assay: Ratio of EC50 for HIV1 C harboring L10I/I15V/K20R/L24I/M36I/M46L/I54V/I62V/L63P/K70Q/V82A/L89M in protease encoding region to EC50 for HIV1 ERS104pre; type: functional
[12] = tested on: Human immunodeficiency virus 1; assay: Ratio of EC50 for HIV1 TM harboring L10I/K14R/R41K/M46L/I54V/L63P/A71V/V82A/L90M/I93L in protease encoding region to EC50 for HIV1 ERS104pre; type: functional
Outline: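 PHA-stimulated PBMs (10^6/ml) infected with 50 TCID50s of primary HIV-1 isolate and cultured with 10-fold serial drug dilutions. Day 7 supernatant p24 Gag measured by chemiluminescent enzyme immunoassay. […] Triplicate. Ratio is resistant isolate EC50 over reference isolate EC50.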

[13] = tested on: Human immunodeficiency virus 1; assay: Ratio of EC50 for HIV1 A harboring L10I/I15V/E35D/N37E/K45R/I54V/L63P/A71V/V82T/L90M/I93L/C95F in protease encoding region to EC50 for HIV1 ERS104pre; type: functional
[14] = tested on: Human immunodeficiency virus 1; assay: Antiviral activity against HIV1 MM harboring L10I/K43T/M46L/I54V/L63P/A71V/V82A/L90M/Q92K in protease encoding region infected in human PHA-PBC assessed as inhibition of p24 Gag protein production by ELISA; type: functional, organism-based; conditions: Human immunodeficiency virus 1, MM; outline: as §1
[15] = tested on: Human immunodeficiency virus 1; assay: Antiviral activity against HIV1 NL4-3 harboring L10I/G48V/I54V/L90M amino acid substitution in protease encoding region infected in human MT4 cells assessed as inhibition of p24 Gag protein production selected at 5 uM of saquinavir by ELISA; type: functional, organism-based; conditions: Human immunodeficiency virus 1, NL4-3, MT4
Outline: (§3)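 HIV-1NL4-3 (500 TCID50s) was passaged in MT-4 cells, starting at 0.01–0.03 µM PI and raising the drug generally two- to threefold as virus propagated. Cell-free passage used day-7 supernatants. Variants were then tested in MT-4 cells (10^5/ml) with 100 TCID50s, with or without drug, at 37°C. Day-7 p24 Gag was read by chemiluminescent immunoassay; EC50 vs drug-free control; triplicate.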

[16] = tested on: Human immunodeficiency virus 1; assay: Antiviral activity against HIV1 NL4-3 harboring M46I/V82F/I84V amino acid substitution in protease encoding region infected in human MT4 cells assessed as inhibition of p24 Gag protein production selected at 5 uM of ritonavir by ELISA; type: functional, organism-based; conditions: Human immunodeficiency virus 1, NL4-3, MT4; outline: as §3
[17] = tested on: Human immunodeficiency virus 1; assay: Antiviral activity against HIV1 NL4-3 infected in human MT4 cells assessed as inhibition of p24 gag protein production by ELISA; type: functional, organism-based; conditions: Human immunodeficiency virus 1, NL4-3, MT4
Outline: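 MT-4 cells (10^5/ml) were infected with 100 TCID50s of HIV-1 and cultured at 37°C with or without various drug concentrations. On day 7, supernatant p24 Gag was measured by automated chemiluminescent enzyme immunoassay. […] Assays were run in triplicate.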

[18] = tested on: Human immunodeficiency virus 1; assay: Antiviral activity against HIV1 NL4-3 harboring L23I/K43I/M46I/I50L/G51A/A71V amino acid substitution in protease encoding region infected in human MT4 cells assessed as inhibition of p24 Gag protein production selected at 1 uM of atazanavir by ELISA; type: functional, organism-based; conditions: Human immunodeficiency virus 1, NL4-3, MT4; outline: as §3
[19] = tested on: Human immunodeficiency virus 1; assay: Ratio of EC50 for HIV1 NL4-3 harboring M46I/V82F/I84V amino acid substitution in protease encoding region to EC50 for HIV1 NL4-3; type: functional
Outline: (§4)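 MT-4 cells (10^5/ml) infected with 100 TCID50s of PI-selected HIV-1NL4-3 variants or the parental strain, with or without serial drug concentrations, at 37°C. Day 7 supernatant p24 Gag measured by chemiluminescent enzyme immunoassay. […] Triplicate. Ratio is variant EC50 over wild-type EC50.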

[20] = tested on: Human immunodeficiency virus 1; assay: Ratio of EC50 for HIV1 NL4-3 harboring L10F/D30N/K45I/A71V/T74S amino acid substitution in protease encoding region to EC50 for HIV1 NL4-3; type: functional
[21] = tested on: Human immunodeficiency virus 1; assay: Ratio of EC50 for HIV1 NL4-3 harboring L10F/V32I/M46I/I54M//A71V/I84V amino acid substitution in protease encoding region to EC50 for HIV1 NL4-3; type: functional; outline: as §4
[22] = tested on: Human immunodeficiency virus 1; assay: Ratio of EC50 for HIV1 NL4-3 harboring L10I/G48V/I54V/L90M amino acid substitution in protease encoding region to EC50 for HIV1 NL4-3; type: functional; outline: as §4
[23] = tested on: Human immunodeficiency virus 1; assay: Ratio of EC50 for HIV1 NL4-3 harboring L10F/L24I/M46I/L63P/A71V/G73S/V82T amino acid substitution in protease encoding region to EC50 for HIV1 NL4-3; type: functional; outline: as §4
[24] = tested on: Human immunodeficiency virus 1; assay: Antiviral activity against HIV1 NL4-3 harboring L10F/L33F/M46I/I47V/Q58E/V82I/I84V/I85V amino acid substitution in protease encoding region infected in human MT4 cells assessed as inhibition of p24 Gag protein production selected at 5 uM of GRL-02031 by ELISA; type: functional, organism-based; conditions: Human immunodeficiency virus 1, NL4-3, MT4
Outline: (§5)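 Cell-free passage used day-7 supernatants. Variants were then tested in MT-4 cells (10^5/ml) with 100 TCID50s, with or without drug, at 37°C. Day-7 p24 Gag was read by chemiluminescent immunoassay; EC50 vs drug-free control; triplicate.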

[25] = tested on: Human immunodeficiency virus 1; assay: Antiviral activity against HIV1 NL4-3 harboring L10F/V32I/M46I/I54M//A71V/I84V amino acid substitution in protease encoding region infected in human MT4 cells assessed as inhibition of p24 Gag protein production selected at 5 uM of amprenavir by ELISA; type: functional, organism-based; conditions: Human immunodeficiency virus 1, NL4-3, MT4; outline: as §5
[26] = tested on: Human immunodeficiency virus 1; assay: Antiviral activity against HIV1 NL4-3 harboring L10F/M46I/I54V/V82A amino acid substitution in protease encoding region infected in human MT4 cells assessed as inhibition of p24 Gag protein production selected at 1 uM of Lopinavir by ELISA; type: functional, organism-based; conditions: Human immunodeficiency virus 1, NL4-3, MT4; outline: as §5
[27] = tested on: Human immunodeficiency virus 1; assay: Antiviral activity against HIV1 NL4-3 harboring L10F/L24I/M46I/L63P/A71V/G73S/V82T amino acid substitution in protease encoding region infected in human MT4 cells assessed as inhibition of p24 Gag protein production selected at 5 uM of indinavir by ELISA; type: functional, organism-based; conditions: Human immunodeficiency virus 1, NL4-3, MT4; outline: as §3
[28] = tested on: Human immunodeficiency virus 1; assay: Ratio of EC50 for HIV1 NL4-3 harboring L10F/L33F/M46I/I47V/Q58E/V82I/I84V/I85V amino acid substitution in protease encoding region to EC50 for HIV1 NL4-3; type: functional; outline: as §4
[29] = tested on: Human immunodeficiency virus 1; assay: Ratio of EC50 for HIV1 NL4-3 harboring L10F/M46I/I54V/V82A amino acid substitution in protease encoding region to EC50 for HIV1 NL4-3; type: functional; outline: as §4
[30] = tested on: Human immunodeficiency virus 1; assay: Antiviral activity against HIV1 NL4-3 harboring L10F/D30N/K45I/A71V/T74S amino acid substitution in protease encoding region infected in human MT4 cells assessed as inhibition of p24 Gag protein production selected at 5 uM of nelfinavir by ELISA; type: functional, organism-based; conditions: Human immunodeficiency virus 1, NL4-3, MT4; outline: as §3
[31] = tested on: Human immunodeficiency virus 1; assay: Ratio of EC50 for HIV1 NL4-3 harboring L23I/K43I/M46I/I50L/G51A/A71V amino acid substitution in protease encoding region to EC50 for HIV1 NL4-3; type: functional; outline: as §4

CC(C)CN(C[C@@H](O)[C@H](Cc1ccccc1)NC(=O)O[C@H]1CO[C@H]2OCC[C@H]21)S(=O)(=O)c1ccc(N)cc1
EC50 [1]: 26 nM
EC50 [2]: 3 nM
EC50 [3]: 4 nM
Ratio EC50 [4]: 7
EC50 [5]: 3.5 nM
Ratio EC50 [6]: 5
Ratio EC50 [7]: 7
Ratio EC50 [8]: 2
EC50 [9]: 26 nM
EC50 [10]: 3 nM
Ratio EC50 [11]: 2
Ratio EC50 [12]: 1
Ratio EC50 [13]: 1
EC50 [14]: 17 nM

COC(=O)N[C@H](C(=O)N[C@@H](Cc1ccccc1)[C@@H](O)CN(Cc1ccc(-c2ccccn2)cc1)NC(=O)[C@@H](NC(=O)OC)C(C)(C)C)C(C)(C)C [ATAZANAVIR]
EC50 [15]: 320 nM
EC50 [16]: 21 nM
EC50 [17]: 4.3 nM
EC50 [18]: 310 nM
Ratio EC50 [19]: 5
Ratio EC50 [20]: 6
Ratio EC50 [21]: 1
Ratio EC50 [22]: 74
Ratio EC50 [23]: 15
EC50 [24]: 36 nM
EC50 [25]: 3.2 nM
EC50 [26]: 41 nM
EC50 [27]: 63 nM
Ratio EC50 [28]: 8
Ratio EC50 [29]: 10
EC50 [30]: 24 nM
Ratio EC50 [31]: 72
